{
  "source": "ChEMBL document CHEMBL1153546",
  "about": "“Pharmacokinetics of telbivudine in subjects with various degrees of renal impairment” (Antimicrob Agents Chemother, 2007)",
  "key": {"[1]": {"test": "Mean cumulative urine excretion level in patient with severe renal impairment at 200 mg, po administered as single dose", "type": "ADME, organism-based", "settings": "human, read-out: Activity", "procedure,_shortened": "(§1)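 Urine collected at –2 to 0 h predose and at 0–4, 4–8, 8–12, 12–24 and 24–48 h after a single oral dose. Unchanged telbivudine measured by validated HPLC-MS/MS (LLOQ 30 ng/ml, calibration 30–5,000 ng/ml), and amounts were summed cumulatively.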"}, "[2]": {"test": "Plasma clearance in patient with end-stage renal disease at 200 mg, po administered as two single doses 2 hrs before dialysis separated by 1 week washout period", "type": "ADME, organism-based", "settings": "human", "procedure,_shortened": "(§2)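 Apparent total oral plasma clearance (CL/F) = dose/AUC0-∞. AUC was obtained noncompartmentally from plasma LC-MS/MS concentrations sampled up to 48 h after a single oral dose.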"}, "[3]": {"test": "AUC (0 to infinity) in patient with end-stage renal disease at 200 mg, po administered as two single doses 2 hrs before dialysis separated by 1 week washout period", "type": "ADME, organism-based", "set-up": "dose 200 mg, route oral, time infinity", "settings": "human, plasma", "procedure,_shortened": "(§3)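 Single oral telbivudine dose. Heparinized blood was drawn predose and up to 48 h postdose, with extra paired dialyzer samples for predialysis dosing. Plasma was stored at –20°C and assayed by validated HPLC-MS/MS (LLOQ 10 ng/ml, range 10–5,000 ng/ml). Noncompartmental analysis: AUC0-t by linear trapezoidal rule to last measurable concentration; AUC0-∞ = AUC0-t + Ct/kel.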"}, "[4]": {"test": "AUC (0 to t) in patient with mild renal impairment at 600 mg, po administered as single dose", "type": "ADME, organism-based", "settings": "human, plasma", "procedure,_shortened": "as §3"}, "[5]": {"test": "Initial decline half life in human with normal renal function at 600 mg, po administered as single dose", "type": "ADME, organism-based", "settings": "in vivo, read-out: alphat1/2 (converted)", "procedure,_shortened": "(§4)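 Half-lives came from noncompartmental analysis of plasma LC-MS/MS concentrations over 48 h after a single oral dose. Terminal and initial-decline t1/2 were calculated as 0.693/k, with each rate constant derived by stripping and linear regression.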"}, "[6]": {"test": "Plasma clearance in human with normal renal function", "type": "ADME, organism-based"}, "[7]": {"test": "Renal clearance in human with normal renal function at 600 mg, po administered as single dose", "type": "ADME, organism-based, Kidney", "settings": "in vivo, read-out: CL_renal (converted)", "procedure,_shortened": "(§5)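 Renal clearance = Au0-t/AUC0-t, where Au0-t is the cumulative unchanged drug in urine collected over 0–48 h. Plasma and urine were assayed by validated HPLC-MS/MS after a single oral dose.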"}, "[8]": {"test": "Elimination half life in patient with end-stage renal disease at 200 mg, po administered as two single doses 2 hrs before dialysis separated by 1 week washout period", "type": "ADME, organism-based", "settings": "human, in vivo, read-out: beta t1/2 (converted)", "procedure,_shortened": "as §4"}, "HepG2 [9]": {"test_system": "HepG2", "test": "Metabolic stability in human HepG2 cells assessed as Telbivudine triphosphate half life", "type": "ADME, cell-based"}, "[10]": {"test": "AUC (0 to infinity) in patient with mild renal impairment at 600 mg, po administered as single dose", "type": "ADME, organism-based", "set-up": "dose 600 mg, route oral, time infinity", "settings": "human, plasma", "procedure,_shortened": "as §3"}, "[11]": {"test": "AUC (0 to t) in patient with severe renal impairment at 200 mg, po administered as single dose", "type": "ADME, organism-based", "settings": "human, plasma", "procedure,_shortened": "as §3"}, "[12]": {"test": "Tmax in patient with moderate renal impairment at 400 mg, po administered as single dose", "type": "ADME, organism-based", "settings": "human, in vivo", "procedure,_shortened": "(§6)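 Single oral dose. Plasma was frozen at –20°C. Assay by validated HPLC-MS/MS (LLOQ 10 ng/ml, calibration 10–5,000 ng/ml, m/z 243.0→127.1). Tmax was read directly from the concentration-time data, with noncompartmental analysis.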"}, "[13]": {"test": "AUC (0 to infinity) in patient with moderate renal impairment at 400 mg, po administered as single dose", "type": "ADME, organism-based", "set-up": "dose 400 mg, time infinity, route oral", "settings": "human, plasma", "procedure,_shortened": "as §3"}, "[14]": {"test": "Cmax in human with normal renal function at 600 mg, po administered as single dose", "type": "ADME, organism-based", "set-up": "dose 600 mg, route oral", "settings": "in vivo", "procedure,_shortened": "(§7)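 Plasma telbivudine after one oral dose, sampled predose through 48 h and quantified by validated LC-MS/MS (LLOQ 10 ng/ml, transition 243.0→127.1 m/z). Cmax was read directly from the observed concentration-time data.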"}, "[15]": {"test": "Tmax in patient with end-stage renal disease at 200 mg, po administered as two single doses 2 hrs before dialysis separated by 1 week washout period", "type": "ADME, organism-based", "settings": "human, in vivo", "procedure,_shortened": "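ESRD subjects dosed orally before dialysis, with a 3.5–4 h hemodialysis session starting 2 h post-dose. Blood was drawn predose and at 0.5, 0.75, 1, 2, 3.75–4, 5.5–6, 8, 12, 16, 20, 24, 28, 32, 36 and 48 h. Paired pre/postdialyzer samples were taken at the dialysis time points. Plasma telbivudine by HPLC-MS/MS. Tmax taken directly from the observed data.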"}, "[16]": {"test": "Cmax in patient with mild renal impairment at 600 mg, po administered as single dose", "type": "ADME, organism-based", "set-up": "dose 600 mg, route oral", "settings": "human, in vivo", "procedure,_shortened": "as §7"}, "[17]": {"test": "Elimination half life in patient with mild renal impairment at 600 mg, po administered as single dose", "type": "ADME, organism-based", "settings": "human, in vivo, read-out: beta t1/2 (converted)", "procedure,_shortened": "as §4"}, "[18]": {"test": "Tmax in patient with end-stage renal disease at 200 mg, po administered as two single doses within 2 hrs of after completion of dialysis separated by 1 week washout period", "type": "ADME, organism-based", "settings": "human, in vivo", "procedure,_shortened": "as §6"}, "[19]": {"test": "Plasma clearance in patient with end-stage renal disease at 200 mg, po administered as two single doses within 2 hrs of after completion of dialysis separated by 1 week washout period", "type": "ADME, organism-based", "settings": "human", "procedure,_shortened": "as §2"}, "[20]": {"test": "Oral bioavailability in human with normal renal function", "type": "ADME, organism-based", "settings": "in vivo"}, "[21]": {"test": "Elimination half life in patient with severe renal impairment at 200 mg, po administered as single dose", "type": "ADME, organism-based", "settings": "human, in vivo, read-out: beta t1/2 (converted)", "procedure,_shortened": "as §4"}, "[22]": {"test": "AUC (0 to t) in human with normal renal function at 600 mg, po administered as single dose", "type": "ADME, organism-based", "settings": "plasma", "procedure,_shortened": "as §3"}, "[23]": {"test": "Renal clearance in patient with moderate renal impairment at 400 mg, po administered as single dose", "type": "ADME, organism-based, Kidney", "settings": "human, in vivo, read-out: CL_renal (converted)", "procedure,_shortened": "as §5"}, "Homo sapiens": {"test_system": "Homo sapiens", "test": "AUC (0 to infinity) in human with normal renal function at 600 mg, po administered as single dose", "type": "ADME, organism-based, Plasma", "set-up": "dose 600 mg, route oral, time infinity", "settings": "in vivo", "procedure,_shortened": "as §3"}, "[24]": {"test": "Tmax in patient with mild renal impairment at 600 mg, po administered as single dose", "type": "ADME, organism-based", "settings": "human, in vivo", "procedure,_shortened": "as §6"}, "[25]": {"test": "Renal clearance in patient with severe renal impairment at 200 mg, po administered as single dose", "type": "ADME, organism-based, Kidney", "settings": "human, in vivo, read-out: CL_renal (converted)", "procedure,_shortened": "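Single oral dose. Urine was collected at –2–0 h and over 0–4, 4–8, 8–12, 12–24 and 24–48 h; plasma was sampled over 48 h. Both matrices were assayed by HPLC-MS/MS (urine LLOQ 30 ng/ml, plasma LLOQ 10 ng/ml). Renal clearance = cumulative urinary unchanged drug (Au0-t) / AUC0-t, with AUC by the linear trapezoidal rule.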"}, "[26]": {"test": "Initial decline half life in patient with mild renal impairment at 600 mg, po administered as single dose", "type": "ADME, organism-based", "settings": "human, in vivo, read-out: alphat1/2 (converted)", "procedure,_shortened": "as §4"}, "[27]": {"test": "Mean cumulative urine excretion level in patient with moderate renal impairment at 400 mg, po administered as single dose", "type": "ADME, organism-based", "settings": "human, read-out: Activity", "procedure,_shortened": "as §1"}, "HepG2 [28]": {"test_system": "HepG2", "test": "Cmax for Telbivudine triphosphate in HepG2 cells after 10 uM Telbivudine treatment", "type": "ADME, cell-based", "settings": "human, hepg2, 10 µM; read-out: Cmax_triphosphate"}},
  "data": [
    {"smiles": "Cc1cn([C@@H]2C[C@@H](O)[C@H](CO)O2)c(=O)[nH]c1=O", "note": "[TELBIVUDINE]", "values": [
      {"measurement": "dose excreted", "setting": "[1]", "value": 8, "unit": "%"},
      {"measurement": "CL/F", "setting": "[2]", "value": 81.7, "unit": "mL/min"},
      {"measurement": "AUC(0-inf)", "setting": "[3]", "value": 43400, "unit": "ng·h/mL"},
      {"measurement": "AUC(0-t)", "setting": "[4]", "value": 29200, "unit": "ng·h/mL"},
      {"measurement": "half-life", "setting": "[5]", "value": 2.32, "unit": "h"},
      {"measurement": "clearance", "setting": "[6]", "value": 200, "unit": "mL/min"},
      {"measurement": "CL renal", "setting": "[7]", "value": 127, "unit": "mL/min"},
      {"measurement": "half-life", "setting": "[8]", "value": 35.2, "unit": "h"},
      {"measurement": "t1/2", "setting": "HepG2 [9]", "value": 15, "unit": "h"},
      {"measurement": "AUC(0-inf)", "setting": "[10]", "value": 32500, "unit": "ng·h/mL"},
      {"measurement": "AUC(0-t)", "setting": "[11]", "value": 25300, "unit": "ng·h/mL"},
      {"measurement": "Tmax", "setting": "[12]", "value": 4, "unit": "h"},
      {"measurement": "AUC(0-inf)", "setting": "[13]", "value": 36000, "unit": "ng·h/mL"},
      {"measurement": "Cmax", "setting": "[14]", "value": 3400, "unit": "ng/mL"},
      {"measurement": "Tmax", "setting": "[15]", "value": 8, "unit": "h"},
      {"measurement": "Cmax", "setting": "[16]", "value": 3200, "unit": "ng/mL"},
      {"measurement": "half-life", "setting": "[17]", "value": 26.7, "unit": "h"},
      {"measurement": "Tmax", "setting": "[18]", "value": 3.5, "unit": "h"},
      {"measurement": "CL/F", "setting": "[19]", "value": 60, "unit": "mL/min"},
      {"measurement": "bioavailability", "setting": "[20]", "value": 52, "unit": "%"},
      {"measurement": "half-life", "setting": "[21]", "value": 32.9, "unit": "h"},
      {"measurement": "AUC(0-t)", "setting": "[22]", "value": 26500, "unit": "ng·h/mL"},
      {"measurement": "CL renal", "setting": "[23]", "value": 43.3, "unit": "mL/min"},
      {"measurement": "AUC", "setting": "Homo sapiens", "value": 28500, "unit": "ng·h/mL"},
      {"measurement": "Tmax", "setting": "[24]", "value": 4, "unit": "h"},
      {"measurement": "CL renal", "setting": "[25]", "value": 11.7, "unit": "mL/min"},
      {"measurement": "half-life", "setting": "[26]", "value": 3.42, "unit": "h"},
      {"measurement": "dose excreted", "setting": "[27]", "value": 19.8, "unit": "%"},
      {"measurement": "Cmax", "setting": "HepG2 [28]", "value": 30, "unit": "µM"}
    ]}
  ]
}
